The results in this text go back to ChEMBL document CHEMBL5653608 (Br J Pharmacol, 2011).

Broadly, the EC50 is the concentration giving half of the maximal effect. As a reminder, the IC50 is the concentration at which inhibition is half-maximal.

Structures are written as SMILES.

Experiment [1] in a line: Inhibition of EFS-induced contraction of Beagle dog bronchiole. The format is functional, tissue-based, Canis lupus familiaris.
A short description of experiment [2]: Induction of relaxation in forskolin-induced carbachol pre-contracted C57BL/6 mouse trachea incubated for 30 mins. The format is functional, tissue-based. In a few lines: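 Male C57BL/6 tracheal rings at 0.35 g tension in Krebs (95% O2/5% CO2, 37°C). Rings were precontracted with 10 µM carbachol before cumulative half-log PGE2 (0.1 nM–30 µM). Curves were repeated in the same ring after 30 min with 3 nM antagonist or DMSO, and 10 µM forskolin set maximal relaxation. pKB = log(CR−1) − log[B].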

A short description of experiment [3]: Inhibition of EFS-induced contraction of human myometrium incubated for 60 mins. The format is functional, tissue-based. In a few lines:
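Human myometrial strips (donors aged 24–76) in a 15 mL Krebs bath at 37°C, under EFS at 15 V, 1.5 ms pulses, 10 s every 100 s, at a submaximal 15 Hz. Antagonist (10 or 100 nM) or vehicle was equilibrated for 60 min. Cumulative butaprost (0.1 nM–10 µM) or PGE2 (0.1 nM–3 µM) was given for at least five EFS responses per concentration. pKB was calculated from same-donor concentration ratios.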

Experiment [4] in a line: Induction of relaxation in […] C57BL/6 mouse trachea at 0.1 to 30 uM incubated for 30 mins relative to control (reference value: 21.6 +/- 8.8%). Details: scale not given: the % may be the effect or the level left. The note with it: dose 0.1-30 µM, 0.5 h. In kind it is functional.

For the compound `CCCC1([C@H](O)C/C=C/[C@H]2[C@H](O)CC(=O)[C@@H]2CCCCCCC(=O)OC)CCC1` [BUTAPROST], the EC50 in experiment [1] amounted to 139 nM; in experiment [2], 893 nM. The compound also returned an IC50 in experiment [3] of 27.8 nM. The compound also showed an Activity in experiment [4] of 69.1%.
